Laboratory results published in ChEMBL document CHEMBL1126664, “Pyrazoline bisphosphonate esters as novel antiinflammatory and antiarthritic agents” (1993).

Legend:
Mus musculus [1] = assay: Inhibition of delayed type hypersensitivity granuloma results at 100 mg/kg in dry weight; format: functional
In short: (§1)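 Groups of 10 female CF-1 mice (25 g) were sensitised sc over the inguinal lymph node with mBSA emulsion in Freund's incomplete adjuvant plus dextran. Two mBSA-soaked hydroxyapatite disks were implanted per mouse. Sc dosing ran daily from implantation to day 9, then granulomas were excised for wet and dry weights. Student's paired t test.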

Mus musculus [2] = assay: Inhibition of delayed type hypersensitivity granuloma results at 100 mg/kg in wet weight; format: functional; in short: as §1
Rattus norvegicus [3] = assay: Inhibition of rat adjuvant-induced arthritis (AIP) at the dose of 15 mg/kg in the non-injected paw; format: functional
In short: (§2)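 Rats received adjuvant (M. tuberculosis in mineral oil) into the left hindpaw on day 0. Compounds in sterile saline, pH 7.0, were given sc once daily for 28 days, with sc vehicle arthritic controls. Paw volume change in injected and noninjected hindpaws was measured on day 28 by mercury-displacement plethysmography.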

Rattus norvegicus [4] = assay: Inhibition of rat adjuvant-induced arthritis (AIP) at the dose of 5 mg/kg in the non-injected paw; format: functional; in short: as §2
Mus musculus [5] = assay: Inhibition of antigen-induced arthritis (AIA) in mice at the dose of 50 mg/kg in the non-injected paw; format: functional
Mus musculus [6] = assay: Inhibition of antigen-induced arthritis (AIA) in mice at the dose of 25 mg/kg in the non-injected paw; format: functional
Rattus norvegicus [7] = assay: Inhibition of rat adjuvant-induced arthritis (AIP) at the dose of 60 mg/kg in the non-injected paw; format: functional; in short: as §2
Mus musculus [8] = assay: Inhibition of antigen-induced arthritis (AIA) in mice at the dose of 100 mg/kg in the non-injected paw; format: functional
Mus musculus [9] = assay: Inhibition of delayed type hypersensitivity granuloma results at 50 mg/kg in wet weight; format: functional; in short: as §1
Rattus norvegicus [10] = assay: Inhibition of rat adjuvant induced polyarthritis (AIP) at the dose of 100 mg/kg in the injected paw; format: functional; in short: as §2
Mus musculus [11] = assay: Inhibition of delayed type hypersensitivity granuloma results at 25 mg/kg in dry weight; format: functional; in short: as §1
Rattus norvegicus [12] = assay: (§3) Inhibition of rat adjuvant induced polyarthritis (AIP) at the dose of 5 mg/kg in the injected paw; format: functional; in short: as §2
Rattus norvegicus [13] = assay: Inhibition of rat adjuvant induced polyarthritis (AIP) at the dose of 60 mg/kg in the injected paw; format: functional; in short: as §2
Rattus norvegicus [14] = assay: Inhibition of rat adjuvant-induced arthritis (AIP) at the dose of 100 mg/kg in the non-injected paw; format: functional; in short: as §2
Mus musculus [15] = assay: Inhibition of delayed type hypersensitivity granuloma at 25 mg/kg in wet weight; format: functional; in short: as §1
Mus musculus [16] = assay: Inhibition of delayed type hypersensitivity granuloma results at 50 mg/kg in dry weight; format: functional; in short: as §1
Rattus norvegicus [17] = assay: (§4) Inhibition of rat adjuvant induced polyarthritis (AIP) at the dose of 15 mg/kg in the injected paw; format: functional; in short: as §2
Mus musculus [18] = assay: Inhibition of antigen-induced arthritis (AIA) in mice at the dose of 100 mg/kg; format: functional
In short: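 Mice were immunised, boosted after 7 days, and challenged 14 days later with 200 μg mBSA in saline into the left rear stifle joint. Dosing was sc in saline at pH 7.0, 5 of 7 days, from challenge (day 0) to day 28. H&E sagittal joint sections were graded 1–5 each for soft tissue inflammation, pannus, and cartilage and bone erosion, then summed (max 20). One-way ANOVA vs vehicle.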

Rattus norvegicus [19] = assay: Inhibition of rat adjuvant induced arthritis (AIP) at the dose of 100 mg/kg in the non-injected paw; format: functional; in short: as §2
Rattus norvegicus [20] = assay: Inhibition of rat adjuvant induced arthritis (AIP) at the dose of 15 mg/kg in the non-injected paw; format: functional; in short: as §2
Mus musculus [21] = assay: Inhibition of delayed type hypersensitivity granuloma results at 200 mg/kg in dry weight; format: functional; in short: as §1
Mus musculus [22] = assay: Inhibition of delayed type hypersensitivity granuloma results at 200 mg/kg in wet weight; format: functional; in short: as §1
Rattus norvegicus [23] = assay: Inhibition of rat adjuvant induced polyarthritis (AIP) at the dose of 30 mg/kg in the injected paw; format: functional
In short: (§5)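 Rat adjuvant arthritis induced by M. tuberculosis in mineral oil into the left hindpaw on day 0. Dosed sc once daily for 28 days in sterile saline adjusted to pH 7.0. Change in paw volume of the injected and noninjected hindpaws measured on day 28 by mercury-displacement plethysmography, giving % inhibition versus the sc vehicle arthritic control.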

Rattus norvegicus [24] = assay: Inhibition of adjuvant-induced polyarthritis (AIP) in rats at the dose of 5 mg/kg in the non-injected paw
Rattus norvegicus [25] = assay: as §4; format: functional; in short: as §5; remark: listed apart in the source
Rattus norvegicus [26] = assay: Inhibition of rat adjuvant induced polyarthritis (AIP) at the dose of 10 mg/kg in the injected paw; format: functional; in short: as §5
Mus musculus [27] = assay: Inhibition of antigen-induced polyarthritis (AIP) in mice at the dose of 50 mg/kg; format: functional
In short: (§6)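 Murine antigen-induced arthritis: mice immunized with mBSA (with M. tuberculosis), boosted at 7 days, and challenged 14 days later with 200 μg mBSA in saline into the left rear stifle joint. Dosed sc (scruff; saline vehicle, pH 7.0) 5 of 7 days from day 0 to 28. H&E sagittal joint sections scored 1–5 each for inflammation, pannus, and cartilage/bone erosion, summed to a global score (max 20). One-way ANOVA versus vehicle.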

Rattus norvegicus [28] = assay: Inhibition of adjuvant-induced polyarthritis (AIP) in rats at the dose of 10 mg/kg in the non-injected paw
Rattus norvegicus [29] = assay: Inhibition of rat adjuvant induced polyarthritis (AIP) at the dose of 15 mg/kg in the non-injected paw; format: functional; in short: as §5
Mus musculus [30] = assay: Inhibition of antigen-induced polyarthritis (AIP) in mice at the dose of 200 mg/kg; format: functional; in short: as §6
Mus musculus [31] = assay: Inhibition of antigen-induced polyarthritis (AIP) in mice at the dose of 15 mg/kg; format: functional; in short: as §6
Mus musculus [32] = assay: Inhibition of antigen-induced polyarthritis (AIP) in mice at the dose of 30 mg/kg; format: functional; in short: as §6
Mus musculus [33] = assay: Inhibition of antigen-induced polyarthritis (AIP) in mice at the dose of 100 mg/kg; format: functional; in short: as §6
Rattus norvegicus [34] = assay: as §3; format: functional; in short: as §5; remark: listed apart in the source
Mus musculus [35] = assay: Inhibition of antigen-induced polyarthritis (AIP) in mice at the dose of 5 mg/kg; format: functional; in short: as §6
Rattus norvegicus [36] = assay: Inhibition of rat adjuvant induced polyarthritis (AIP) at the dose of 30 mg/kg in the non-injected paw; format: functional; in short: as §5

Q: Which results are given for `O=C(C1=NNC(P(=O)(O)O)(P(=O)(O)O)C1)c1ccccc1`?
A: inhibition in vivo at 100 mg/kg (Mus musculus [1]): 19%; inhibition in vivo at 100 mg/kg (Mus musculus [2]): 18%

Q: With `CCOP(=O)(OCC)C1(P(=O)(OCC)OCC)CC(C(=O)c2cccc(F)c2)=NN1` as the molecule, how does the inhibition in vivo at 15 mg/kg (Rattus norvegicus [3]) read?
A: 46%

Q: And the inhibition in vivo at 5 mg/kg (Rattus norvegicus [4])?
A: 0%

Q: And the inhibition in vivo at 50 mg/kg (Mus musculus [5])?
A: 52%

Q: What about the inhibition in vivo at 25 mg/kg (Mus musculus [6]) of the same molecule?
A: 42%

Q: What about the inhibition in vivo at 60 mg/kg (Rattus norvegicus [7]) of the same molecule?
A: 46%

Q: What about the inhibition in vivo at 100 mg/kg (Mus musculus [8]) of the same molecule?
A: 55%

Q: What about the inhibition in vivo at 50 mg/kg (Mus musculus [9]) of the same molecule?
A: 45%

Q: And the inhibition in vivo at 100 mg/kg (Rattus norvegicus [10])?
A: 22%

Q: What about the inhibition in vivo at 25 mg/kg (Mus musculus [11]) of the same molecule?
A: 49%

Q: What about the inhibition in vivo at 5 mg/kg (Rattus norvegicus [12]) of the same molecule?
A: 0%

Q: And the inhibition in vivo at 60 mg/kg (Rattus norvegicus [13])?
A: 8%

Q: What about the inhibition in vivo at 100 mg/kg (Mus musculus [1]) of the same molecule?
A: 65%

Q: What about the inhibition in vivo at 100 mg/kg (Rattus norvegicus [14]) of the same molecule?
A: 55%

Q: What about the inhibition in vivo at 25 mg/kg (Mus musculus [15]) of the same molecule?
A: 42%

Q: And the inhibition in vivo at 50 mg/kg (Mus musculus [16])?
A: 51%

Q: And the inhibition in vivo at 100 mg/kg (Mus musculus [2])?
A: 58%

Q: And the inhibition in vivo at 15 mg/kg (Rattus norvegicus [17])?
A: 4%

Q: With `CCOP(=O)(OCC)C1(P(=O)(OCC)OCC)CC(C(=O)c2ccccc2)=NN1C` as the molecule, how does the inhibition in vivo at 100 mg/kg (Mus musculus [1]) read?
A: 8%

Q: What about the inhibition in vivo at 100 mg/kg (Mus musculus [2]) of the same molecule?
A: 11%

Q: Which results are given for `CCOP(=O)(OCC)C1(P(=O)(OCC)OCC)CC(C(=O)c2ccccc2C)=NN1`?
A: inhibition in vivo at 100 mg/kg (Mus musculus [18]): 8%; inhibition in vivo at 100 mg/kg (Rattus norvegicus [19]): 66%; inhibition in vivo at 100 mg/kg (Rattus norvegicus [10]): 9%; inhibition in vivo at 100 mg/kg (Mus musculus [1]): 48%; inhibition in vivo at 100 mg/kg (Mus musculus [2]): 37%; inhibition in vivo at 15 mg/kg (Rattus norvegicus [17]): 18%; inhibition in vivo at 15 mg/kg (Rattus norvegicus [20]): 49%

Q: What does the source list for `CCOP(=O)(OCC)C1(P(=O)(OCC)OCC)CC(C(=O)c2ccccc2)=NN1CC(=O)OC`?
A: inhibition in vivo at 100 mg/kg (Mus musculus [1]): 1%; inhibition in vivo at 100 mg/kg (Mus musculus [2]): 1%

Q: With `O=C(C1=NNC(P(=O)(O)O)(P(=O)(O)O)C1)C1CCCCC1` as the molecule, how does the inhibition in vivo at 100 mg/kg (Mus musculus [1]) read?
A: 16%

Q: What about the inhibition in vivo at 100 mg/kg (Mus musculus [2]) of the same molecule?
A: 1%

Q: Which results are given for `CCOP(=O)(OCC)C1(P(=O)(OCC)OCC)CC(C(=O)CC)=NN1`?
A: inhibition in vivo at 200 mg/kg (Mus musculus [21]): 35%; inhibition in vivo at 200 mg/kg (Mus musculus [22]): 28%

Q: What does the source list for `CCOP(=O)(OCC)C1(P(=O)(OCC)OCC)CC(C(=O)c2ccc(C)cc2)=NN1`?
A: inhibition in vivo at 100 mg/kg (Mus musculus [1]): 22%; inhibition in vivo at 100 mg/kg (Mus musculus [2]): 20%

Q: Which inhibition in vivo at 100 mg/kg (Mus musculus [1]) does the source give for `CCOP(=O)(OCC)C1(P(=O)(OCC)OCC)CC(C(=O)c2ccccc2)=NN1CCCN1N=C(C(=O)c2ccccc2)CC1(P(=O)(OCC)OCC)P(=O)(OCC)OCC` here?
A: 5%

Q: What about the inhibition in vivo at 100 mg/kg (Mus musculus [2]) of the same molecule?
A: 10%

Q: `O=P(O)(O)C(Cl)(Cl)P(=O)(O)O` [CLODRONIC ACID] was tested. Which inhibition in vivo at 30 mg/kg (Rattus norvegicus [23]) did it give?
A: 36%

Q: And the inhibition in vivo at 5 mg/kg (Rattus norvegicus [24])?
A: 51%

Q: And the inhibition in vivo at 15 mg/kg (Rattus norvegicus [25])?
A: 33%

Q: And the inhibition in vivo at 10 mg/kg (Rattus norvegicus [26])?
A: 38%

Q: What about the inhibition in vivo at 50 mg/kg (Mus musculus [27]) of the same molecule?
A: 46%

Q: What about the inhibition in vivo at 10 mg/kg (Rattus norvegicus [28]) of the same molecule?
A: 61%

Q: What about the inhibition in vivo at 15 mg/kg (Rattus norvegicus [29]) of the same molecule?
A: 70%

Q: What about the inhibition in vivo at 200 mg/kg (Mus musculus [30]) of the same molecule?
A: 52%

Q: What about the inhibition in vivo at 15 mg/kg (Mus musculus [31]) of the same molecule?
A: 46%

Q: What about the inhibition in vivo at 100 mg/kg (Mus musculus [1]) of the same molecule?
A: 47%

Q: And the inhibition in vivo at 30 mg/kg (Mus musculus [32])?
A: 46%

Q: What about the inhibition in vivo at 100 mg/kg (Mus musculus [2]) of the same molecule?
A: 45%

Q: And the inhibition in vivo at 100 mg/kg (Mus musculus [33])?
A: 51%

Q: And the inhibition in vivo at 5 mg/kg (Rattus norvegicus [34])?
A: 21%

Q: And the inhibition in vivo at 5 mg/kg (Mus musculus [35])?
A: 4%

Q: And the inhibition in vivo at 30 mg/kg (Rattus norvegicus [36])?
A: 54%
